The values that follow come from ChEMBL document CHEMBL1759864, “Synthesis and proteasome inhibition of lithocholic acid derivatives” (Bioorg Med Chem Lett, 2011).

The nature of test [1]: Inhibition of trypsin-like activity of 20S proteasome.
Test [2] can be described thus: Inhibition of caspase-like activity of 20S proteasome.
The nature of test [3]: Inhibition of chymotrypsin-like activity of 20S proteasome.
In a further test the test system is HeLa. The test is described as follows: Inhibition of proteasome activity in human HeLa cells transfected with UbG76V-GFP assessed as accumulation of ubiquitinG76V-GFP at 7.5 uM after 24 hrs by fluorescence microscopy. The method, boiled down: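 HeLa cells stably expressing Ub^G76V-GFP, grown in DMEM with 10% heat-inactivated FBS at 37 °C, humidified. Cells seeded at 10,000 per well and exposed to compound at 7.5 µM for 24 h. Proteasome block is read as intracellular Ub^G76V-GFP accumulation (green fluorescence), documented by fluorescence microscopy against untreated cells.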

Structures are written as SMILES. The source made the active and inactive calls. The rule behind the calls is not given here. Where a SMILES comes first, the peptide text is derived from it.

Regarding `C[C@H](CCC(=O)O)[C@H]1CC[C@H]2[C@@H]3CC[C@@H]4C[C@H](OC(=O)Cc5cccc(CC(=O)O)c5)CC[C@]4(C)[C@H]3CC[C@]12C`, the IC50 – broadly, the point on the concentration scale where inhibition reaches its midpoint – in test [1] is 9.1 µM; in test [2] it was 6.5 µM; in test [3], 1.9 µM. On to `C[C@H](CCC(=O)O)[C@H]1CC[C@H]2[C@@H]3CC[C@@H]4C[C@H](OC(=O)CC5(CC(=O)O)CCCC5)CC[C@]4(C)[C@H]3CC[C@]12C`, for which the inhibition entry in the test on HeLa was “Active”. The compound further registered an IC50 in test [3] of 2.2 µM. With `C[C@H](CCC(=O)O)[C@H]1CC[C@H]2[C@@H]3CC[C@@H]4C[C@H](OC(=O)COCC(=O)O)CC[C@]4(C)[C@H]3CC[C@]12C`, in test [3], half-maximal inhibition (IC50) was put at 6.9 µM. Consider `C[C@H](CCC(=O)O)[C@H]1CC[C@H]2[C@@H]3CC[C@@H]4C[C@H](OC(=O)c5ccccc5C(=O)O)CC[C@]4(C)[C@H]3CC[C@]12C`, for which, in test [3], 8.6 µM corresponded to half-maximal inhibition (IC50).

Turning to `C[C@H](CCC(=O)O)[C@H]1CC[C@H]2[C@@H]3CC[C@@H]4C[C@H](OC(=O)Cc5ccc(CC(=O)O)cc5)CC[C@]4(C)[C@H]3CC[C@]12C`, in test [3], the half-maximal inhibitory concentration (IC50) came out at 3.8 µM. In the case of `C[C@H](CCC(=O)O)[C@H]1CC[C@H]2[C@@H]3CC[C@@H]4C[C@H](O)CC[C@]4(C)[C@H]3CC[C@]12C` [LITHOCHOLIC ACID], half-maximal inhibition in test [3] (IC50) required 18.1 µM. Consider `CCOC(=O)CC[C@@H](C)[C@H]1CC[C@H]2[C@@H]3CC[C@@H]4C[C@H](OC(=O)CCCCCC(=O)O)CC[C@]4(C)[C@H]3CC[C@]12C`, for which the inhibition entry in test [3] was “inactive”.

On to `C[C@H](CCC(=O)O)[C@H]1CC[C@H]2[C@@H]3CC[C@@H]4C[C@H](OC(=O)CCCC(=O)O)CC[C@]4(C)[C@H]3CC[C@]12C`, for which the IC50 in test [3] worked out at 10.8 µM. With `C[C@H](CCC(=O)O)[C@H]1CC[C@H]2[C@@H]3CC[C@@H]4C[C@H](OC(=O)CCCCCC(=O)O)CC[C@]4(C)[C@H]3CC[C@]12C`, the inhibition entry in test [3] was “inactive”.

In the case of `C[C@H](CCC(=O)O)[C@H]1CC[C@H]2[C@@H]3CC[C@@H]4C[C@H](OC(=O)CCC(=O)O)CC[C@]4(C)[C@H]3CC[C@]12C`, the IC50 in test [3] stood at 10.3 µM. In test [3], `CSCC[C@@H](C=O)NC(=O)[C@H](CC(C)C)NC(=O)[C@H](CC(C)C)NC(C)=O` (Ac-Leu-Leu-Met-aldehyde) gave an IC50 of 5.2 µM. For the compound `COC(=O)CC[C@@H](C)[C@H]1CC[C@H]2[C@@H]3CC[C@@H]4C[C@H](OC(=O)Cc5cccc(CC(=O)O)c5)CC[C@]4(C)[C@H]3CC[C@]12C`, the inhibition entry in test [3] is “inactive”. On to `COC(=O)CC[C@@H](C)[C@H]1CC[C@H]2[C@@H]3CC[C@@H]4C[C@H](O)CC[C@]4(C)[C@H]3CC[C@]12C`, for which, in test [3], the inhibition entry was “inactive”. Consider `C[C@H](CCC(=O)O)[C@H]1CC[C@H]2[C@@H]3CC[C@@H]4C[C@H](OC(=O)CCCCC(=O)O)CC[C@]4(C)[C@H]3CC[C@]12C`, for which, in test [3], it took 3.5 µM to reach half-maximal inhibition (IC50). Take `CCOC(=O)CC[C@@H](C)[C@H]1CC[C@H]2[C@@H]3CC[C@@H]4C[C@H](O)CC[C@]4(C)[C@H]3CC[C@]12C`: the inhibition result in test [3] is “inactive”.

In test [3], `CC(C(=O)O)C(C)C(=O)O[C@@H]1CC[C@@]2(C)[C@H](CC[C@@H]3[C@@H]2CC[C@]2(C)[C@@H]([C@H](C)CCC(=O)O)CC[C@@H]32)C1` (some centres not stated) had an IC50 of 5.8 µM.

As to `COC(=O)CC[C@@H](C)[C@H]1CC[C@H]2[C@@H]3CC[C@@H]4C[C@H](OC(=O)CCCCCC(=O)O)CC[C@]4(C)[C@H]3CC[C@]12C`, in test [3], the inhibition result was “inactive”. In test [3], `C[C@H](CCC(=O)O)[C@H]1CC[C@H]2[C@@H]3CC[C@@H]4C[C@H](OC(=O)[C@@H]5CCCC[C@H]5C(=O)O)CC[C@]4(C)[C@H]3CC[C@]12C` registered an IC50 of 8.5 µM. Same read-out and setting: the result for `CC(CC(=O)O[C@@H]1CC[C@@]2(C)[C@H](CC[C@@H]3[C@@H]2CC[C@]2(C)[C@@H]([C@H](C)CCC(=O)O)CC[C@@H]32)C1)C(=O)O` (some centres not stated) reads 11.5 µM.
